Reference: ChEMBL document CHEMBL4428081, “Selective AKR1C3 Inhibitors Potentiate Chemotherapeutic Activity in Multiple Acute Myeloid Leukemia (AML) Cell Lines” (ACS Med Chem Lett, 2016)
pIC50: −log10 of the molar value. The source made the active and inactive calls. The rule behind the calls is not given here.

What was measured:
KG-1a [1] = test: Cytotoxicity against human KG1a cells expressing AKR1C3 assessed as reduction in cell viability at >25 uM at 72 hrs by MTS assay; format: functional, cell-based
[2] = molecular target: T1, Aldo-keto reductase family 1 member C3 (Homo sapiens) (UniProt P42330); test: Inhibition of AKR1C3 in human HL60 cells assessed as potentiation of etoposide-induced cytotoxicity by measuring reduction in cell viability at 0.1 uM coincubated with etoposide at 0.5 uM after 72 hrs by MTS assay (reference value: 20%); format: cell-based
T1 sequence (whole entry): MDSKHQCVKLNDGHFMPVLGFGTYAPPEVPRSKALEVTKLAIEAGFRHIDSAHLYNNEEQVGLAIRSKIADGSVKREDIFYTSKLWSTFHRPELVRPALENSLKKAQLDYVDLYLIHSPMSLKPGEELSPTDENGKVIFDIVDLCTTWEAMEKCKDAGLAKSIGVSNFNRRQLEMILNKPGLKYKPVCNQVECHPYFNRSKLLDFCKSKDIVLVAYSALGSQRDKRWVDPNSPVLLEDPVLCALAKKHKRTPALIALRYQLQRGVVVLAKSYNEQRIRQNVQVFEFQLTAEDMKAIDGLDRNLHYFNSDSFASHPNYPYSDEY
Method in brief: (§1)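 HL-60 or KG1a cells were coincubated with inhibitor and etoposide for 72 h, then cell viability was read. Values are mean ± SD (n = 6). Treatments were compared with control by two-tailed t test.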

[3] = molecular target: T1, Aldo-keto reductase family 1 member C3 (Homo sapiens); test: Inhibition of AKR1C3 in human HL60 cells assessed as potentiation of etoposide-induced cytotoxicity by measuring reduction in cell viability at 0.1 uM coincubated with etoposide at 1 uM after 72 hrs by MTS assay (reference value: 40%); format: cell-based; method in brief: as §1
[4] = molecular target: T1, Aldo-keto reductase family 1 member C3 (Homo sapiens); test: Inhibition of AKR1C3 in human KG1a cells assessed as potentiation of etoposide-induced cytotoxicity by measuring reduction in cell viability at 0.1 uM coincubated with etoposide at 1 uM after 72 hrs by MTS assay; format: cell-based; method in brief: as §1
HL-60 [5] = test: Cytotoxicity against human HL60 cells assessed as reduction in cell viability up to 100 uM at 72 hrs by MTS assay; format: functional, cell-based
Method in brief: (§2)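 HL-60 human acute promyelocytic leukemia cells exposed to AKR1C3 inhibitor alone, with no chemotherapeutic, over a range up to 100 μM. Lower working range was 0.1–1 μM. Read-out was cell viability relative to untreated control.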

[6] = molecular target: T1, Aldo-keto reductase family 1 member C3 (Homo sapiens); test: Inhibition of AKR1C3 in human HL60 cells assessed as potentiation of etoposide-induced cytotoxicity by measuring reduction in cell viability pre-treated with 0.1 to 1 uM compound for 24 hrs followed by 1 uM etoposide exposure for additional 72 hrs by MTS assay; format: cell-based
KG-1a [7] = test: Cytotoxicity against human KG1a cells expressing AKR1C3 assessed as reduction in cell viability at 1 uM at 72 hrs by MTS assay; format: functional
HL-60 [8] = test: Cytotoxicity against human HL60 cells assessed as reduction in cell viability at 50 uM at 72 hrs by MTS assay; format: functional, cell-based; method in brief: as §2
HL-60 [9] = test: Cytotoxicity against human HL60 cells assessed as reduction in cell viability at 0.1 to 1 uM at 72 hrs by MTS assay; format: functional; method in brief: as §2
HL-60 [10] = test: Downregulation of AKR1C3 expression in human HL60 cells at 1 to 10 uM after 72 hrs by Western blot analysis; format: functional, cell-based
Method in brief: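 KG1a and HL-60 cells were incubated with inhibitor at 1, 5 and 10 μM. AKR1C3 expression levels were determined after 48 h and 72 h incubation.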

[11] = molecular target: Aldo-keto reductase family 1 member C3 (Homo sapiens, UniProt P42330); test: Inhibition of N-terminal His6-tagged human recombinant AKR1C3 in presence of NADPH by fluorescence assay

Row | SMILES | Activity (KG-1a [1]) | Activity [2] [%] | Activity [3] [%] | Activity [4] [%] | Activity (HL-60 [5]) | Activity [6] [%] | Activity (KG-1a [7]) [%] | Activity (HL-60 [8]) | Activity (HL-60 [9]) [%] | Activity (HL-60 [10]) | pIC50 [11]
1 | CC(C)=CCc1cc(/C=C/C(=O)O)ccc1NC(=O)CCc1ccccc1 | Active | 25 | 57 | 42 | inactive | 80 to 95 | – | – | – | – | –
2 | CC(C)=CCc1ccc(/C=C/C(=O)O)cc1NC(=O)CCc1ccccc1 | – | 45 | 52 | 40 | – | 80 to 95 | 20 | Active | 8 | Active | –
3 | C[C@@H]1C(O)=C(C(N)=O)C(=O)[C@@]2(O)C(O)=C3C(=O)c4c(O)cccc4[C@@](C)(O)[C@H]3C[C@@H]12 | – | – | – | – | – | – | – | – | – | – | 6.30
